Data on 19 compounds can be found in ChEMBL document CHEMBL3271934, “Inhibition of separated forms of phosphodiesterases from pig coronary arteries by uracils and by 7-substituted derivatives of 1-methyl-3-isobutylxanthine” (J Med Chem, 1976).

In general, inhibition refers to the percentage by which the read-out fell short of the control.

Assay [1] is described as follows: Inhibition of phosphodiesterase (peak-1) isolated from pig coronary artery assessed as inhibition of cAMP hydrolysis using 1 uM cAMP substrate in presence of 3% Me2SO. As to conditions: Sus scrofa; read-out: I50. In short, it runs like this:
(§1)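 Enzyme is a separated phosphodiesterase form from pig coronary arteries, assayed with 1 μM substrate at 30° for 30 min. Enzyme dilution gave 10–20% hydrolysis without inhibitor. Compounds were added from 30% Me2SO, giving a final 3% Me2SO in all tubes. Peak I received an optimal amount of activator (15 μg protein). I50 was read from concentration–percent inhibition curves spanning 10^-7 to 10^-4 M (10^-3 M if soluble). MIX reference was run each experiment. Results are mean ± SEM of duplicate determinations across enzyme preparations.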

For assay [2], the species on record is Sus scrofa. Kind of assay: Inhibition of phosphodiesterase (peak-2) isolated from pig coronary artery assessed as inhibition of cAMP hydrolysis at 10^-4 M using 1 uM cAMP substrate in presence of 3% Me2SO. In short, it runs like this: (§2)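 Percent inhibition was measured at a single 10^-4 M concentration against a separated pig coronary artery phosphodiesterase form. Conditions: 1 μM substrate, 30°, 30 min, enzyme dilution giving 10–20% uninhibited hydrolysis, final 3% Me2SO in all tubes including blank. Peak I was assayed with an optimal amount of activator (15 μg protein). Results are duplicate determinations, mean ± SEM over separate enzyme preparations.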

Assay [3] in a line: Inhibition of phosphodiesterase (peak-2) isolated from pig coronary artery assessed as inhibition of cAMP hydrolysis using 1 uM cAMP substrate in presence of 3% Me2SO. The settings on record: Sus scrofa; read-out: I50. In short, it runs like this: as §1
Assay [4] is described as follows: Inhibition of phosphodiesterase (peak-1) isolated from pig coronary artery assessed as inhibition of cGMP hydrolysis using 1 uM cGMP substrate in presence of 3% Me2SO. As to conditions: Sus scrofa; read-out: I50. The gist of the method:
as §1

For assay [5], the species on record is Sus scrofa. Kind of assay: Inhibition of phosphodiesterase (peak-1) isolated from pig coronary artery assessed as inhibition of cAMP hydrolysis at 10^-4 M using 1 uM cAMP substrate in presence of 3% Me2SO. The gist of the method:
as §2

The species named for assay [6] is Sus scrofa. Kind of assay: Inhibition of phosphodiesterase (peak-1) isolated from pig coronary artery assessed as inhibition of cGMP hydrolysis at 10^-4 M using 1 uM cGMP substrate in presence of 3% Me2SO. The gist of the method: as §2
The species named for assay [7] is Sus scrofa. The assay can be described thus: Inhibition of phosphodiesterase (peak-1) isolated from pig coronary artery assessed as inhibition of cGMP hydrolysis at 10^-7 to 10^-4 M using 1 uM cGMP substrate in presence of 3% EtOH.
Assay [8] is filed under the species Sus scrofa. Kind of assay: Inhibition of phosphodiesterase (peak-1) isolated from pig coronary artery assessed as inhibition of cAMP hydrolysis at 10^-7 to 10^-4 M using 1 uM cAMP substrate in presence of 3% EtOH.
For assay [9], the species on record is Sus scrofa. The assay can be described thus: Inhibition of phosphodiesterase (peak-2) isolated from pig coronary artery assessed as inhibition of cAMP hydrolysis at 10^-7 to 10^-4 M using 1 uM cAMP substrate in presence of 3% EtOH.

pIC50: −log10 of the molar value. Activity calls are given as the source filed them. The rule behind the calls is not given here.

`CC(C)Cn1c(=O)n(C)c(=O)c2c1ncn2Cc1ccncc1`: the values for the pIC50 in assay [1], in assay [3] and in assay [4] were 3.98, < 3.52 and 3.84, respectively. Moreover, the inhibition in the assay filed under Sus scrofa [2] is 30%.

As to `CC(C)Cn1c(N)c(NCc2ccccc2)c(=O)n(C)c1=O`, the inhibition is 37% in the assay filed under Sus scrofa [5], 30% in the assay listed under Sus scrofa [6] and 9% in the assay filed under Sus scrofa [2].

Take `COc1ccccc1Cn1cnc2c1c(=O)n(C)c(=O)n2CC(C)C`: the pIC50 is 4.72 in [1], 4.12 in assay [3] and 4.59 in [4].

As for `C#CCn1cnc2c1c(=O)n(C)c(=O)n2CC(C)C`, the results for the pIC50 in [1], in assay [3] and in assay [4] were 4.55, 4.19 and 4.44, respectively.

`CC(C)Cn1c(=O)n(C)c(=O)c2c1ncn2Cc1ccc(Cl)cc1`: the pIC50 in [1] was 5.64; in assay [3] it was 4.37; in assay [4] it was 5.68.

`CC(C)Cn1c(=O)n(C)c(=O)c2c1ncn2Cc1ccc([N+](=O)[O-])cc1`: the pIC50 in assay [1] is 4.57; in assay [3], < 4.00; in assay [4], 4.47. The inhibition in the assay listed under Sus scrofa [2] turned out to be 44%.

With `COc1cc(Cn2cnc3c2c(=O)n(C)c(=O)n3CC(C)C)cc(OC)c1OC`, the results for the pIC50 in assay [1], in [3] and in assay [4] were 4.46, < 4.00 and 4.34, respectively. Moreover, the inhibition in the assay listed under Sus scrofa [2] came to 31%.

For the compound `CC(C)Cn1c(=O)n(C)c(=O)c2c1ncn2Cc1ccccc1[N+](=O)[O-]`, the pIC50 in [1] was 4.39; in assay [3] it was 3.85; in assay [4] it was 4.22.

Regarding `CC(C)Cn1c(=O)n(C)c(=O)c2nc[nH]c21` [ISOBUTYLMETHYLXANTHINE], the inhibition result in the assay filed under Sus scrofa [7], in the assay listed under Sus scrofa [8] and in the assay filed under Sus scrofa [9] was “Active” throughout. For the same compound, the pIC50 is 5.41 in assay [1], 4.82 in [3] and 5.20 in assay [4].

On to `CC(C)CCn1cnc2c1c(=O)n(C)c(=O)n2CC(C)C`, for which the pIC50 in assay [1] was 4.72; in assay [3], < 4.00; in assay [4] it was 4.80. Also, in the assay listed under Sus scrofa [2], the inhibition is 36%.

For `Cn1c(N)c(NCc2ccccc2)c(=O)n(C)c1=O`, the inhibition in the assay listed under Sus scrofa [5] was determined as 26%; in the assay listed under Sus scrofa [6], 17%; in the assay listed under Sus scrofa [2] it was 15%.

Turning to `CC(C)Cn1c(=O)n(C)c(=S)c2c1ncn2Cc1ccccc1`, the values for the pIC50 in assay [1], in [3] and in assay [4] were 5.57, 4.55 and 5.48, respectively.

As to `CC(C)Cn1c(=O)n(C)c(=O)c2c1ncn2CC1CC1`, the pIC50 was 5.43 in [1], 4.70 in assay [3] and 5.21 in [4].

On to `CC(C)Cn1c(=O)n(C)c(=O)c2c1ncn2Cc1cccc(Cl)c1`, for which the pIC50 is 5.89 in assay [1], 4.32 in assay [3] and 5.68 in [4].

With `CC(C)Cn1c(=O)n(C)c(=O)c2c1ncn2CCc1ccccc1`, the pIC50 in assay [1] is 4.77; in [3], < 4.00; in [4], 4.55. The inhibition in the assay listed under Sus scrofa [2] is 41%.

As for `CC(C)Cn1c(=O)n(C)c(=S)c2[nH]cnc21`, the pIC50 is 5.26 in assay [1], 5.17 in assay [3] and 5.15 in [4].

Turning to `CC(C)Cn1c(=O)n(C)c(=O)c2c1ncn2Cc1ccccc1`, the inhibition result in the assay filed under Sus scrofa [7], in the assay listed under Sus scrofa [8] and in the assay filed under Sus scrofa [9] was “Active” throughout. Also, the pIC50 is 5.44 in assay [1], 3.97 in assay [3] and 5.36 in assay [4].

As for `CC(C)Cn1cc(NCc2ccccc2)c(=O)n(C)c1=O`, the inhibition came out at 17% in the assay listed under Sus scrofa [5], 10% in the assay listed under Sus scrofa [6] and 6% in the assay filed under Sus scrofa [2].

As for `CC(C)Cn1c(=O)n(C)c(=O)c2c1ncn2C`, the pIC50 in [1] is 4.26; in [3] it was 3.90; in assay [4], 4.19.
